Experiment [1] addresses Mitogen-activated protein kinase kinase kinase 11 (Homo sapiens, UniProt Q16584). Description: Inhibition of GST-MLK3 expressed in baculovirus.
The target in experiment [2] is T1, Mitogen-activated protein kinase kinase kinase 9 (Homo sapiens, UniProt P80192). Description: Inhibition of GST-MLK1 expressed in baculovirus.
For experiment [3], the target named is T2, Choline O-acetyltransferase (Rattus norvegicus) (UniProt P32738).
T2 sequence (whole entry): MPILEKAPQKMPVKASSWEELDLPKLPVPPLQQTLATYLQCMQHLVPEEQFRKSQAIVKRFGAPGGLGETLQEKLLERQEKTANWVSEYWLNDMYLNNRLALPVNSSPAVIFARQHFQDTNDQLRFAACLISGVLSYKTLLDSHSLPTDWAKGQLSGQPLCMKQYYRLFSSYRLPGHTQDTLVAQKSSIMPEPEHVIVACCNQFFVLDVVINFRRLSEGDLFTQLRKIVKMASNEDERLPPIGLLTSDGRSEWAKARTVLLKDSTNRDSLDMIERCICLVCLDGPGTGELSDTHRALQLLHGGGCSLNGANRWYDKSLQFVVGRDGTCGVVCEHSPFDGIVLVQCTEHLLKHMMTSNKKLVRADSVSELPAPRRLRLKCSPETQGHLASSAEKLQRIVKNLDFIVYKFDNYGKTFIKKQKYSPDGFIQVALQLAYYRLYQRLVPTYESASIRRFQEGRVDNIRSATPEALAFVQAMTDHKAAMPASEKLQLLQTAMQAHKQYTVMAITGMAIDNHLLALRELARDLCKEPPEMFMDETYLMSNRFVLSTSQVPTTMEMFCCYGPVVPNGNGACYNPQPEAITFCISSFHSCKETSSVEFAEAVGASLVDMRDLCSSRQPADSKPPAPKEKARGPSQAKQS
Nature of the experiment: Enhancement of choline acetyltransferase activity in embryonic rat spinal cord at 300 nM. In a few lines: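 Embryonic rat spinal cord cultures; compounds at 300 nM, ChAT activity measured after 2 days in culture, expressed as percent of basal (100%). K-252a run as internal control. Mean ± standard deviation of three independent experiments.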

For experiment [4], the target named is Epidermal growth factor receptor (Homo sapiens) (UniProt P00533). Description: Inhibition of EGFR at 1 uM.
Sequence of Epidermal growth factor receptor (Homo sapiens) (P00533 whole entry): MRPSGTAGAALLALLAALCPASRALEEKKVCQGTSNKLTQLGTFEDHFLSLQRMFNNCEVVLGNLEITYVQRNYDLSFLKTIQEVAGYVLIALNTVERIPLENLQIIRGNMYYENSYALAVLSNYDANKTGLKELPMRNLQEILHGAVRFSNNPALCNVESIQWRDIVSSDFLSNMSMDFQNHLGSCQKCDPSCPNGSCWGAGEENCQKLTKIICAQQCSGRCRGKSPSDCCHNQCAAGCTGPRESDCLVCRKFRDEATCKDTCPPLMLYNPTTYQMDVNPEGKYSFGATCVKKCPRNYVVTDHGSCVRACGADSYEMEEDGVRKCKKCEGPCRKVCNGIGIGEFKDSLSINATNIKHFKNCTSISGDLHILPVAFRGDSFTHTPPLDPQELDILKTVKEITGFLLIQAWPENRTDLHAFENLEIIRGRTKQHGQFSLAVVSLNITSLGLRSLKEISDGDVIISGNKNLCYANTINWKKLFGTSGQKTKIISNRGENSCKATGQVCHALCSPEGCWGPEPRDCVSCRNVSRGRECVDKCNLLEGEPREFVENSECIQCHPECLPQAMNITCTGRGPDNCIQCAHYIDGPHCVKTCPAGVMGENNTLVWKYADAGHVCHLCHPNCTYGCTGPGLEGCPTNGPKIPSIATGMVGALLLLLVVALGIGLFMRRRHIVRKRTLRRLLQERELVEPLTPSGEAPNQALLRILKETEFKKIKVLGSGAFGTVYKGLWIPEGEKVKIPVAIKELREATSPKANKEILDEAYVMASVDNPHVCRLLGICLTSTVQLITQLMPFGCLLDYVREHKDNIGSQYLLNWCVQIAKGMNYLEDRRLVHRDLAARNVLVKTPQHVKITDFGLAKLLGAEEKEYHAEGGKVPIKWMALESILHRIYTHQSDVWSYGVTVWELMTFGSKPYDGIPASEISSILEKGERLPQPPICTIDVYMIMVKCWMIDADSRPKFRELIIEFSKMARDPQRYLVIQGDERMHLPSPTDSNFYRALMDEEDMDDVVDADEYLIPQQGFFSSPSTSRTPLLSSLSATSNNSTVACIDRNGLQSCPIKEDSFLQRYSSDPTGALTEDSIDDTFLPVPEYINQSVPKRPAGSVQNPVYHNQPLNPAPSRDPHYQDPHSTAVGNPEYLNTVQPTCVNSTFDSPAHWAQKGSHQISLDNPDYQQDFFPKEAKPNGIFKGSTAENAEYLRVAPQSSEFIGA
Experiment [5] deals with Mitogen-activated protein kinase kinase kinase 10 (Homo sapiens, UniProt Q02779). Description: Inhibition of GST-MLK2.
In experiment [6] the target is Fibroblast growth factor receptor 1 (Homo sapiens) (UniProt P11362). Nature of the experiment: Inhibition of FGFR1 at 1 uM.
Sequence of Fibroblast growth factor receptor 1 (Homo sapiens) (P11362 22-822 limits assumed): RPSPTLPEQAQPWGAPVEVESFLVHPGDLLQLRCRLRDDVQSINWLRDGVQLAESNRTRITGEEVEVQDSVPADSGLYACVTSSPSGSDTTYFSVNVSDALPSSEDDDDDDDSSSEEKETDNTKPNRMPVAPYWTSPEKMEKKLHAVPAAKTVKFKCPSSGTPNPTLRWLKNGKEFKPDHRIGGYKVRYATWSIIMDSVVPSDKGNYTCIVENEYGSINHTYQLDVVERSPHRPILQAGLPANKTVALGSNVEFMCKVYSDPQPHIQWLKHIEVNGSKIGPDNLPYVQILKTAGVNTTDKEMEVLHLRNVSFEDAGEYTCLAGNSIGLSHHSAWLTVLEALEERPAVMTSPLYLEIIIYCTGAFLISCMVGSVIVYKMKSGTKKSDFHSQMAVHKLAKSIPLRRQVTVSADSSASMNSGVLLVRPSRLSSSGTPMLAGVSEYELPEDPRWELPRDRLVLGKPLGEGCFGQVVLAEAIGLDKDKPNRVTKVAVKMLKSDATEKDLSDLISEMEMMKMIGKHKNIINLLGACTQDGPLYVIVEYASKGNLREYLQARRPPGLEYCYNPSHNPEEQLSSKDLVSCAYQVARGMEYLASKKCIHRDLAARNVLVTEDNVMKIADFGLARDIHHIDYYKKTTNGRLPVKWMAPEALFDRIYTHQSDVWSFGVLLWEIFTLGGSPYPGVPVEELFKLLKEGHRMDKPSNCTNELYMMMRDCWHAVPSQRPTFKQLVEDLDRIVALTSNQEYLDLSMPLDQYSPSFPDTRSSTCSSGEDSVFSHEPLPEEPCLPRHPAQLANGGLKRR
In experiment [7] the target is Platelet-derived growth factor receptor beta (Homo sapiens) (UniProt P09619). Description: Inhibition of PDGFRbeta at 1 uM.
Experiment [8] concerns the target Mitogen-activated protein kinase 14 (Homo sapiens) (UniProt Q16539). Description: Inhibition of p38-alpha at 1 uM.
Experiment [9] concerns the target Cyclin-dependent kinase 1 (Homo sapiens) (UniProt P06493). Nature of the experiment: Inhibition of CDK1 at 1 uM.
The target of experiment [10] is Insulin receptor (Homo sapiens) (UniProt P06213). Nature of the experiment: Inhibition of IRKbeta at 1 uM.
Experiment [11] concerns the target T1, Mitogen-activated protein kinase kinase kinase 9. Description: Inhibition of MKK4 phosphorylation in MLK1 transfected CHO cells at 1 uM after 1 hr. The experiment is classed as functional, cell-based. The method in brief: (§1)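 CHO cells transfected with MLK1 plus dominant-negative MKK4 cDNA. Compound exposure 1 h, tested up to 1 µM. Phospho-MKK4 read by ELISA.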

The target of the next experiment is Protein kinase C (PKC). Nature of the experiment: Inhibition of PKC. The experiment is classed as protein assay, Homo sapiens.
In experiment [12] the target is Cyclin-dependent kinase 2 (Homo sapiens) (UniProt P24941). Description: Inhibition of CDK2 at 1 uM.
In experiment [13] the target is Angiopoietin-1 receptor (Homo sapiens) (UniProt Q02763). Description: Inhibition of TIE2 at 1 uM.
Sequence of Angiopoietin-1 receptor (Homo sapiens) (Q02763 whole entry): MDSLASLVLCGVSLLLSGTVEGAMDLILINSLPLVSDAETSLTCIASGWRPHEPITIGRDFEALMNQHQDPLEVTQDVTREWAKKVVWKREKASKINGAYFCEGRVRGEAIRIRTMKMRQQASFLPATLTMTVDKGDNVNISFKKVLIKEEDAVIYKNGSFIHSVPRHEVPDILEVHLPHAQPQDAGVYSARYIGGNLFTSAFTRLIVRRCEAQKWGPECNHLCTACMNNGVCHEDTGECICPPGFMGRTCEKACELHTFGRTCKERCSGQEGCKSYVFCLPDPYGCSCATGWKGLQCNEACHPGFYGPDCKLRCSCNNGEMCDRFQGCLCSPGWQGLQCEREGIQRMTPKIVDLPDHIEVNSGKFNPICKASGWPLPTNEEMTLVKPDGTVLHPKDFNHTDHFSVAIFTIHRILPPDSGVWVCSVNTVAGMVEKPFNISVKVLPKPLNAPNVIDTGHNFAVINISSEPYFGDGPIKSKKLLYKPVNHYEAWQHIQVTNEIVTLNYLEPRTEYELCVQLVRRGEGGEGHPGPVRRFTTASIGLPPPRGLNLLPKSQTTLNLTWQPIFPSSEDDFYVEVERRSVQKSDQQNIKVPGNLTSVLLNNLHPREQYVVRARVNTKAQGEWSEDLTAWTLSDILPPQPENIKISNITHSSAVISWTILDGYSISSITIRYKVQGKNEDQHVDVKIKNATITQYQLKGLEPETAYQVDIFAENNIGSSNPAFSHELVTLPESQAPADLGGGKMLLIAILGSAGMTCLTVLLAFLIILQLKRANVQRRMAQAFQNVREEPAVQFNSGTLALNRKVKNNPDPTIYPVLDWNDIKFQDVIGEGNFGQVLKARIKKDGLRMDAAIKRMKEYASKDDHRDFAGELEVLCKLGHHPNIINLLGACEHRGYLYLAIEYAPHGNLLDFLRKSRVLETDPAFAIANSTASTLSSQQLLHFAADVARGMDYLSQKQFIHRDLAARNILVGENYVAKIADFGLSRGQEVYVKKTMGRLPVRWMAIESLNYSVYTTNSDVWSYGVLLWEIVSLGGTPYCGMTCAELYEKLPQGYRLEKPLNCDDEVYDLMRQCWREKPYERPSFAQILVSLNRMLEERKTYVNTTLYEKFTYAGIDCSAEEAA
In experiment [14] the target is Mitogen-activated protein kinase 8 (Homo sapiens) (UniProt P45983). Description: Inhibition of JNK1 at 1 uM.
For experiment [15], the target named is T1, Mitogen-activated protein kinase kinase kinase 9. Nature of the experiment: Inhibition of MKK4 phosphorylation in MLK1 transfected CHO cells after 1 hr. The experiment is classed as functional, cell-based. The method in brief: as §1
The target of experiment [16] is High affinity nerve growth factor receptor (Homo sapiens, UniProt P04629). Nature of the experiment: Inhibition of TrkA.
Experiment [17] concerns the target Vascular endothelial growth factor receptor 2 (Homo sapiens, UniProt P35968). Nature of the experiment: Inhibition of VEGFR2.

The structures appear in SMILES notation. Active and inactive are the calls of the source. The rule behind the calls is not given here.

Sequence of Mitogen-activated protein kinase 14 (Homo sapiens) (Q16539 whole entry): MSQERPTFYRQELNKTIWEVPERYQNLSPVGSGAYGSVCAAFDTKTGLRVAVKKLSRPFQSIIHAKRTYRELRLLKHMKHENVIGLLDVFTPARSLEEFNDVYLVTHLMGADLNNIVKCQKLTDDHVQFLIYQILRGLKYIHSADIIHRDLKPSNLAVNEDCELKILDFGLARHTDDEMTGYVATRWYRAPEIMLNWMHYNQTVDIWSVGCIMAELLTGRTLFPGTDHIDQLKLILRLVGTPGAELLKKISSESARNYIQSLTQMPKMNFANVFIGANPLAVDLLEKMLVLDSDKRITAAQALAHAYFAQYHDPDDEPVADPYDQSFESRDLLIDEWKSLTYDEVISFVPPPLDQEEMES
Sequence of Vascular endothelial growth factor receptor 2 (P35968 whole entry): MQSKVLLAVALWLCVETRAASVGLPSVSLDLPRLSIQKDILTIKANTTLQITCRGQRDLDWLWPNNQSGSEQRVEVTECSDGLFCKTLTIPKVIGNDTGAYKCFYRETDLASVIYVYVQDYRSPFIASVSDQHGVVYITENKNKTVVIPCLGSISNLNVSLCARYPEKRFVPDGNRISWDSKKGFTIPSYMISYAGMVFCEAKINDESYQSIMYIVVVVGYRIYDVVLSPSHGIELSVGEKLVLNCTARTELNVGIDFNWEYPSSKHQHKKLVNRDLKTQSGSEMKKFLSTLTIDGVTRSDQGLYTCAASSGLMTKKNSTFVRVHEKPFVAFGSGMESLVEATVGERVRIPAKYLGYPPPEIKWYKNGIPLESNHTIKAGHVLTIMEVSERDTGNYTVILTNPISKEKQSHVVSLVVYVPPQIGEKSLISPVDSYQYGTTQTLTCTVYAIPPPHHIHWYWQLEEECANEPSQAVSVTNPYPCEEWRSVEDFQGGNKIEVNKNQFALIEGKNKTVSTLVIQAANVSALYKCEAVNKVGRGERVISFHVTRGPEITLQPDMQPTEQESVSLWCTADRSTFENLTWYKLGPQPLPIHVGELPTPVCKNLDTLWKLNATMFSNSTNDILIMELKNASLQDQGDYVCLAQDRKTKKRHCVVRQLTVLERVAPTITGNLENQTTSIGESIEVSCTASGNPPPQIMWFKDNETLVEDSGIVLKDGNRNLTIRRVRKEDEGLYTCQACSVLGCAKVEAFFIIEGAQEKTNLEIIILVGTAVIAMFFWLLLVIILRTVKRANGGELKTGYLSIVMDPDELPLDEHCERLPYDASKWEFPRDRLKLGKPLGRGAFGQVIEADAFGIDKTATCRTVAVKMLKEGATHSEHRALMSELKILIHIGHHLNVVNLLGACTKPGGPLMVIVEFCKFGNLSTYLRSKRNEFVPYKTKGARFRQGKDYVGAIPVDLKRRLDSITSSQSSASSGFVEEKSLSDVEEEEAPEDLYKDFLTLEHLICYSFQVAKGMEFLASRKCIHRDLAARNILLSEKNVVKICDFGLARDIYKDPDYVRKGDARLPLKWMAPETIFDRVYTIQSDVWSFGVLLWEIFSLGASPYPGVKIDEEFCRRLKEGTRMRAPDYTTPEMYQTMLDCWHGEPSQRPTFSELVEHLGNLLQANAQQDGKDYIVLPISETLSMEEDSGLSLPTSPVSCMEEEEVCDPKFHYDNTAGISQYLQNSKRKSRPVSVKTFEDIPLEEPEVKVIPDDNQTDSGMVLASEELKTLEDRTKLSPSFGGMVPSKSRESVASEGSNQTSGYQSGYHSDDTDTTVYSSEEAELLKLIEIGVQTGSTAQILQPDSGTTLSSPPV

Turning to `O=C1NCc2c1c1c3ccccc3[nH]c1c1[nH]c3ccccc3c21` [STAUROSPORINONE], the values for the half-maximal inhibitory concentration (IC50) in experiment [1] and in experiment [2] were 49 nM and 138 nM, respectively.

With `O=C1NCc2c1c1c3ccccc3sc1c1sc3ccccc3c21`, the IC50 in experiment [1] and in [2] was > 10000 nM in each case. Also, the outcome in experiment [3] was inactive.

In the case of `O=C1NCc2c3c(c4[nH]c5ccccc5c4c21)-c1ccccc1C3`, the outcome in experiment [1] and in [2] was inactive.

Regarding `O=C1NCc2c1c1c3ccccc3[nH]c1c1sc3ccccc3c21`, the half-maximal inhibitory concentration (IC50) in experiment [1] came out at 171 nM; in [2] it was 1800 nM.

In the case of `O=C1NC(=O)c2c1c1c3ccccc3[nH]c1c1sc3ccccc3c21`, the IC50 in experiment [1] was found to be 58 nM; in [2], 68 nM.

With `O=C1NCc2c1c1c3ccccc3[nH]c1c1oc3ccccc3c21`, the values for the half-inhibitory concentration (IC50) in experiment [1] and in experiment [2] were 270 nM and 308 nM, respectively. In addition, the outcome in experiment [3] was inactive.

For `O=C1NCc2c3c(c4sc5ccccc5c4c21)Cc1ccccc1-3`, the IC50 in experiment [1] came to 110 nM; in experiment [2], 615 nM.

`O=C1NCc2c1c1c(c3[nH]c4ccccc4c23)-c2ccccc2C1`: the result in experiment [1] and in experiment [2] was inactive.

Take `O=C1NC(=O)c2c1c1c3ccccc3[nH]c1c1oc3ccccc3c21`: the IC50 in experiment [1] and in experiment [2] was > 300 nM in each case. Also, in experiment [3], the result was inactive.

Take `O=C1NCc2c3c(c4[nH]c5ccccc5c4c21)Cc1ccccc1-3`: the inhibition in experiment [4], in [6], in experiment [7], in [8], in [9] and in experiment [10] was < 30% in each case. The inhibition in experiment [12], in [13] and in experiment [14] was < 30% in each case. Moreover, the IC50 in experiment [5] was 2660 nM; in experiment [1], 87 nM; in [2], 167 nM; on Protein kinase C (PKC), > 1000 nM. In [11], this compound yielded an Inhibition of 22%. The Activity in experiment [3] amounted to 155%.

`O=C1NCc2c1c1c3ccccc3oc1c1[nH]c3ccccc3c21`: the results for the half-maximal inhibitory concentration (IC50) in [1] and in [2] were 1110 nM and > 10000 nM, respectively. In addition, in [3], the result was inactive.

With `COC(=O)[C@]1(O)C[C@@H]2O[C@@]1(C)n1c3ccccc3c3c4c(c5c6ccccc6n2c5c31)C(=O)NC4`, the 50% inhibitory concentration (IC50) in experiment [5] worked out at 45 nM.

Turning to `O=C1NCc2c1c1c(c3[nH]c4ccccc4c23)Cc2ccccc2-1`, the inhibition in [4], in experiment [6], in experiment [7], in experiment [8], in experiment [9] and in [10] was < 30% in each case. Further, the inhibition in experiment [12], in experiment [13] and in experiment [14] was < 30% each time. Further, the IC50 in [5] was 364 nM; in experiment [1] it was 40 nM; in experiment [2], 69 nM; on Protein kinase C (PKC) it was 1196 nM. Also, the Inhibition in [11] is on record as 19%. Also, the Activity in experiment [3] is 152%.

For the compound `O=C1NC(=O)c2c1c1c(c3sc4ccccc4c23)Cc2ccccc2-1`, the IC50 in experiment [1] and in experiment [2] was > 300 nM each time.

As to `O=C1NC(=O)c2c1c1c(c3[nH]c4ccccc4c23)CCc2ccccc2-1`, the inhibition in experiment [4], in [6], in experiment [7], in experiment [8], in [9] and in experiment [10] was < 30% in each case. The inhibition in experiment [12], in experiment [13] and in experiment [14] was < 30% throughout. Also, the IC50 in experiment [5] was 339 nM; in experiment [1], 12 nM; in [15] it was 90 nM; in [2], 22 nM; in experiment [16], > 1000 nM; against Protein kinase C (PKC), 83 nM. Further, the IC50 in experiment [17] was > 300 nM. For the same compound, in [3], the Activity came out at 178%.

Consider `O=C1NC(=O)c2c1c1c(c3[nH]c4ccccc4c23)Cc2ccccc2-1`, for which the IC50 in [1] and in experiment [2] was > 300 nM throughout.

Take `O=C1NCc2c1c1c(c3c2-c2ccccc2C3)Cc2ccccc2-1`: the IC50 in experiment [1] turned out to be 277 nM; in experiment [2], 1410 nM.

`O=C1NCc2c3c(c4[nH]c5ccccc5c4c21)CCc1ccccc1-3`: the inhibition in experiment [4], in experiment [6], in experiment [7], in [8], in [9] and in [10] was < 30% in each case. Besides, the inhibition in [12], in experiment [13] and in experiment [14] was < 30% throughout. Moreover, the concentration for half-maximal inhibition (IC50) in experiment [5] is 3450 nM; in experiment [1], 22 nM; in experiment [15] it was 274 nM; in experiment [2], 46 nM; in experiment [16], > 1000 nM; at Protein kinase C (PKC), 205 nM. Also, the half-maximal inhibitory concentration (IC50) in [17] was > 300 nM. In [3], the Activity was 171%.

On to `O=C1NC(=O)c2c1c1c3ccccc3ccc1c1[nH]c3ccccc3c21`, for which the concentration for half-maximal inhibition (IC50) in experiment [1] and in [2] was 300 nM throughout.

For `O=C1NCc2c1c1c3ccccc3sc1c1[nH]c3ccccc3c21`, the inhibition in experiment [4], in experiment [6], in experiment [7], in experiment [8], in [9] and in experiment [10] was < 30% each time. For the same compound, the inhibition in experiment [12], in experiment [13] and in experiment [14] was < 30% each time. In addition, the half-maximal inhibitory concentration (IC50) is 2090 nM in experiment [5]; 26 nM in experiment [1]; 111 nM in [2]; 88 nM in experiment [16]; > 1000 nM on Protein kinase C (PKC); > 300 nM in [17]. In experiment [11], this compound gave an Inhibition of 3%. Also, the Activity in [3] stood at 138%.

On to `O=C1NC(=O)c2c1c1c3ccccc3sc1c1sc3ccccc3c21`, for which the half-maximal inhibitory concentration (IC50) in [1] and in experiment [2] was > 300 nM each time.

Regarding `O=C1NCc2c1c1c(c3sc4ccccc4c23)Cc2ccccc2-1`, the IC50 in experiment [1] turned out to be 157 nM; in experiment [2], 482 nM.

Consider `O=C1NC(=O)c2c1c1c(c3c2-c2ccccc2C3)Cc2ccccc2-1`, for which the IC50 in experiment [1] and in experiment [2] was > 300 nM throughout. Further, the outcome in experiment [3] was inactive.

For orientation: IC50 means the concentration at which inhibition is half-maximal. Low readings indicate inhibition by little substance, high ones a need for much substance. As a reminder, the inhibition is how much of the control response was suppressed. A lower inhibition goes with little suppression. In general, Inhibition refers to the share of the control response that was lost under treatment.

For the origin of these results see ChEMBL document CHEMBL1141396, “Synthesis and mixed lineage kinase activity of pyrrolocarbazole and isoindolone analogs of (+)K-252a” (J Med Chem, 2007).
